Here are results for 31 compounds from ChEMBL document CHEMBL1158489, “Synthesis and evaluation of 4-acyl-2-thiazolylhydrazone derivatives for anti-Toxoplasma efficacy in vitro” (J Med Chem, 2009).

Data set [1] deals with Toxoplasma gondii. As to the kind of experiment: Antiparasitic activity against Toxoplasma gondii 2F tachyzoites infected in HFF assessed as parasite growth inhibition-related decrease in beta-galactosidase activity treated prior to infection measured after 5 days by spectrophotometry. The data set is classed as functional, organism-based. Conditions: 120 h.
Data set [2] is described as follows: Therapeutic index, ratio of TD50 for human HFF to IC50 for Toxoplasma gondii 2F tachyzoites. The note with it: HFF cells and Toxoplasma gondii 2F tachyzoites, read-out: TI.
Data set [3] in a line: Cytotoxicity against human HFF by spectrophotometry. Conditions: HFF cells, read-out: TD50 (the source's name). It counts as cell-based.
Data set [4] has as its system Toxoplasma gondii. As to the kind of experiment: Antiparasitic activity against Toxoplasma gondii 2F tachyzoites infected in HFF assessed as inhibition of tachyzoite host cell invasion at 25 uM treated 20 mins prior to infection measured after 1 hr using DAPI staining by immunofluorescence microscopy relative to control. Details: scale not given: the % may be the effect or the level left. The data set is classed as functional. The method in brief: (§1)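 Tachyzoites (strain 2F) preincubated with compound or DMSO (final 25 μM) at room temperature 20 min, then added to HFF monolayers; 1 h at 37 °C, 5% CO2, rinsed and fixed. Red/green sequential staining: attached/extracellular parasites labelled Rb anti-p30 with Alexa Fluor 594 (red), penetrated/intracellular green, host nuclei blue. Penetrated and attached counts compared with DMSO control.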

In data set [5] the test system is Toxoplasma gondii. As to the kind of experiment: Antiparasitic activity against Toxoplasma gondii 2F tachyzoites infected in HFF assessed as inhibition of intracellular parasite replication at 25 uM treated 2 hrs postinfection measured after 26 hrs using DAPI staining by fluorescence microscopy relative to control. The data set is classed as functional, organism-based. An outline of the steps:
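HFF monolayers inoculated with tachyzoites, 2 h incubation, then compound (final 25 μM) or DMSO control added to medium. Replication ran 26 h; monolayers fixed, permeabilized, immunolabelled with Rb anti-p30 (SAG1) and goat anti-rabbit Alexa Fluor 594 (red), imaged by fluorescence.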

The test system of data set [6] is Toxoplasma gondii. As to the kind of experiment: Antiparasitic activity against Toxoplasma gondii 2F tachyzoites infected in HFF assessed as decrease in parasite penetration and attachment to host cell at 25 uM treated 20 mins prior to infection measured after 1 hr using DAPI staining by immunofluorescence microscopy relative to control. It counts as functional. Details: scale not given: the % may be the effect or the level left. The method in brief:
as §1

Structures are written as SMILES. Active and inactive are the calls of the source. The calls are words filed in the database; no cut-off is given here. A value given as a limit tells only on which side of the number the result lay.

As for `CC1CCCC/C1=N/Nc1nc(C(=O)O)cs1` (centres undefined), in the data set on Toxoplasma gondii [1], the IC50 turned out to be 128 µM and the concentration for an effect of 90% (IC90) came out at 310 µM. Besides, the selectivity ratio in data set [2] turned out to be 4. Further, in data set [3], the CC50 is at least 320 µM.

As for `CCOC(=O)c1csc(N/N=C/c2ccc3c(c2)OCO3)n1`, in the data set on Toxoplasma gondii [1], the IC50 amounted to 479 µM and the IC90 was found to be 2590 µM. The selectivity ratio in data set [2] is 1. Also, the CC50 in data set [3] was at least 320 µM.

In the case of `CCOC(=O)c1csc(N/N=C2/CCCCC2C)n1` (centres undefined), in the data set on Toxoplasma gondii [1], the concentration for half-maximal inhibition (IC50) amounted to 185 µM and the IC90 was found to be 508 µM. Moreover, the selectivity ratio in data set [2] was determined as 3. Further, the CC50 in data set [3] was at least 320 µM.

Consider `CCOC(=O)c1csc(N/N=C/c2ccco2)n1`, for which the concentration for half-maximal inhibition (IC50) with Toxoplasma gondii [1] is at least 320 µM. Moreover, the CC50 in data set [3] is at least 320 µM.

As to `CCOC(=O)c1csc(N/N=C(\C)c2ccc3ccccc3c2)n1`, in the data set with Toxoplasma gondii [4], the Activity stood at 45%. Also, in the data set with Toxoplasma gondii [1], the IC50 was found to be 43 µM and the 90% effect concentration (IC90) amounted to 88 µM. Besides, the selectivity ratio in data set [2] was found to be 3. In addition, the CC50 in data set [3] worked out at 127 µM.

`CCOC(=O)c1csc(N/N=C/c2cccnc2)n1`: in the data set with Toxoplasma gondii [1], the IC50 was determined as 162 µM and the 90% effect concentration (IC90) was found to be 398 µM. Also, the selectivity ratio in data set [2] worked out at 4. Besides, in data set [3], the CC50 was at least 320 µM.

With `CCOC(=O)c1csc(NN=C2CCC(C)CC2)n1` (centres undefined), in the data set on Toxoplasma gondii [1], the IC50 is 60 µM and the IC90 was determined as 151 µM. For the same compound, the selectivity ratio in data set [2] came out at 9. Further, in data set [3], the CC50 was at least 320 µM.

Consider `CCOC(=O)c1csc(N/N=C(\C)c2cccnc2)n1`, for which, in the data set on Toxoplasma gondii [1], the IC50 came out at 34 µM and the IC90 is 86 µM. For the same compound, the selectivity ratio in data set [2] came out at 17. The CC50 in data set [3] is at least 320 µM.

With `CCOC(=O)c1csc(N/N=C2/CCCC2C)n1` (centres undefined), in the data set with Toxoplasma gondii [1], the IC50 stood at 130 µM and the IC90 was 248 µM. The selectivity ratio in data set [2] was 4. Moreover, the CC50 in data set [3] was at least 320 µM.

In the case of `CCOC(=O)c1csc(N/N=C(\C)c2cccs2)n1`, in the data set on Toxoplasma gondii [1], the IC50 amounted to 37 µM and the IC90 worked out at 136 µM. For the same compound, the selectivity ratio in data set [2] worked out at 15. Further, the CC50 in data set [3] was at least 320 µM.

Regarding `O=C(O)c1csc(NN=C2CCCCCC2)n1`, in the data set on Toxoplasma gondii [1], the IC50 was 179 µM and the IC90 is 3870 µM. Moreover, the selectivity ratio in data set [2] came out at 3. Further, the CC50 in data set [3] is at least 320 µM.

With `CCOC(=O)c1csc(NN=C2CCCC2)n1`, in the data set on Toxoplasma gondii [1], the IC50 was 92 µM and the IC90 worked out at 239 µM. Moreover, the selectivity ratio in data set [2] is 6. For the same compound, the CC50 in data set [3] is at least 320 µM.

`CC1CCC/C(=N/Nc2nc(C(=O)O)cs2)C1` (centres undefined): the half-maximal inhibitory concentration (IC50) in the data set on Toxoplasma gondii [1] was at least 320 µM. In data set [3], the CC50 was at least 320 µM.

`CCOC(=O)c1csc(N/N=C(\C)c2ccccn2)n1`: in the data set with Toxoplasma gondii [4], the Activity is listed as 147%. In the data set on Toxoplasma gondii [1], the IC50 turned out to be 3 µM and the concentration for an effect of 90% (IC90) turned out to be 7 µM. In the data set on Toxoplasma gondii [5], the result was Active. Moreover, the selectivity ratio in data set [2] was determined as 2. In addition, in data set [3], the CC50 was determined as 6 µM.

In the case of `CCOC(=O)c1csc(NN=C2CCCCC2)n1`, the Activity in the data set on Toxoplasma gondii [4] was 45%. In the data set on Toxoplasma gondii [1], the IC50 worked out at 160 µM and the IC90 stood at 638 µM. Further, the selectivity ratio in data set [2] is 4. Further, the CC50 in data set [3] was at least 320 µM.

As to `CCOC(=O)c1csc(N/N=C/c2cccc3ccccc23)n1`, in the data set on Toxoplasma gondii [4], the Activity came to 35%. In the data set with Toxoplasma gondii [1], the half-inhibitory concentration (IC50) is 52 µM and the IC90 amounted to 182 µM. For the same compound, the Activity in the data set with Toxoplasma gondii [6] was 47%. For the same compound, the selectivity ratio in data set [2] worked out at 11. Moreover, the CC50 in data set [3] was at least 320 µM.

Consider `CCOC(=O)c1csc(N/N=C/c2ccncc2)n1`, for which the Activity in the data set with Toxoplasma gondii [4] is 49%. Also, the IC50 in the data set on Toxoplasma gondii [1] is at least 320 µM. Further, the CC50 in data set [3] is at least 320 µM.

For `CC1CC/C(=N/Nc2nc(C(=O)O)cs2)C1` (centres undefined), in the data set on Toxoplasma gondii [4], the Activity is listed as 47%. Further, in the data set with Toxoplasma gondii [1], the IC50 was determined as 38 µM and the IC90 turned out to be 70 µM. The selectivity ratio in data set [2] was determined as 2. Further, the CC50 in data set [3] worked out at 82 µM.

`CCOC(=O)c1csc(N/N=C/c2cccs2)n1`: the IC50 in the data set with Toxoplasma gondii [1] is at least 320 µM. Also, the CC50 in data set [3] is at least 320 µM.

For the compound `CC1CCC(=NNc2nc(C(=O)O)cs2)CC1` (centres undefined), the IC50 in the data set on Toxoplasma gondii [1] is at least 320 µM. Also, the CC50 in data set [3] is at least 320 µM.

Consider `CCOC(=O)c1csc(N/N=C(\C)c2ccncc2)n1`, for which, in the data set on Toxoplasma gondii [1], the IC50 came to 64 µM and the IC90 was 188 µM. Further, the selectivity ratio in data set [2] was 9. In data set [3], the CC50 was at least 320 µM.

For the compound `COc1cc(Cc2cnc(N)nc2N)cc(OC)c1OC` [TRIMETHOPRIM], the IC50 in the data set with Toxoplasma gondii [1] is 14 µM. In addition, the selectivity ratio in data set [2] amounted to 41. In addition, in data set [3], the CC50 was at least 320 µM.

As to `CC1CCC/C1=N/Nc1nc(C(=O)O)cs1` (centres undefined), the IC50 with Toxoplasma gondii [1] is at least 320 µM. In addition, the CC50 in data set [3] was at least 320 µM.

`O=C(O)c1csc(NN=C2CCCC2)n1`: the IC50 in the data set on Toxoplasma gondii [1] is at least 320 µM. In addition, in the data set with Toxoplasma gondii [6], the Activity stood at 47%. Moreover, the CC50 in data set [3] was at least 320 µM.

For `CCOC(=O)c1csc(N/N=C2/CCCC(C)C2)n1` (centres undefined), the Activity in the data set on Toxoplasma gondii [4] was found to be 48%. Besides, in the data set with Toxoplasma gondii [1], the half-maximal inhibitory concentration (IC50) was 15 µM and the IC90 came to 46 µM. In data set [2], the selectivity ratio is 6. The CC50 in data set [3] stood at 84 µM.

`CCOC(=O)c1csc(N/N=C2/CCC(C)C2)n1` (centres undefined): the Activity with Toxoplasma gondii [4] turned out to be 48%. Also, in the data set on Toxoplasma gondii [1], the IC50 came out at 59 µM and the IC90 amounted to 190 µM. In addition, the selectivity ratio in data set [2] amounted to 10. In addition, the CC50 in data set [3] is at least 320 µM.

As for `CCOC(=O)c1csc(NN=C2CCCCCC2)n1`, in the data set with Toxoplasma gondii [1], the 50% inhibitory concentration (IC50) was found to be 77 µM and the IC90 was 226 µM. In data set [2], the selectivity ratio was 7. Also, the CC50 in data set [3] is at least 320 µM.

In the case of `O=C(O)c1csc(NN=C2CCCCC2)n1`, in the data set on Toxoplasma gondii [4], the Activity stood at 45%. Further, in the data set with Toxoplasma gondii [1], the IC50 was at least 320 µM. In addition, the CC50 in data set [3] is at least 320 µM.

With `CCOC(=O)c1csc(N/N=C(\C)c2ccco2)n1`, in the data set on Toxoplasma gondii [1], the IC50 was determined as 49 µM and the concentration for an effect of 90% (IC90) was 161 µM. Also, the selectivity ratio in data set [2] was determined as 5. Moreover, the CC50 in data set [3] worked out at 241 µM.

Regarding `CCOC(=O)c1csc(N/N=C(\C)c2cc3ccccc3oc2=O)n1`, in the data set on Toxoplasma gondii [1], the IC50 was determined as 21 µM and the IC90 was 55 µM. Besides, the selectivity ratio in data set [2] is 27. Moreover, in data set [3], the CC50 is at least 320 µM.

On to `CCOC(=O)c1csc(N/N=C/c2c[nH]c3ccccc23)n1`, for which, in the data set with Toxoplasma gondii [1], the IC50 turned out to be 280 µM and the IC90 stood at 2240 µM. Further, in data set [2], the selectivity ratio is 2. The CC50 in data set [3] was at least 320 µM.
